Test results from ChEMBL document CHEMBL3822380, “Simple avarone mimetics as selective agents against multidrug resistant cancer cells” (Eur J Med Chem, 2016).
pIC50: −log10 of the molar value. In brackets after ≈: the same amount, converted by molar mass. Activity calls are given as the source filed them.

Legend:
Candida albicans = test: Antifungal activity against Candida albicans ATCC 10231 by broth microdilution method; assay type: functional
Summary of the method: (§1)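 Broth microdilution per NCCLS. Compounds dissolved in DMSO as 10 mg/mL stock, diluted in Mueller Hinton broth (bacteria) or Sabouraud dextrose broth (fungi). Amikacin served as the positive control for bacteria and nystatin for fungi.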

Aspergillus brasiliensis = test: Antifungal activity against Aspergillus brasiliensis ATCC 16404 by broth microdilution method; assay type: functional; summary of the method: as §1
Saccharomyces cerevisiae = test: Antifungal activity against Saccharomyces cerevisiae ATCC 9763 by broth microdilution method; assay type: functional; summary of the method: as §1
NCI-H460 [1] = test: Cytotoxicity against human NCI-H460 cells after 72 hrs by MTT assay; assay type: functional, cell-based; settings: NCI-H460, 72 h
Summary of the method: (§2)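 Seeding in 96-well plates at 1000 (NCI-H460), 2000 (NCI-H460/R) or 4000 (HaCaT) cells/well, treated after 24 h for 72 h. MTT at 0.4 mg/mL final, 4 h at 37 °C. Formazan dissolved in DMSO, absorbance read at 540 nm. Inhibition % = (1 − A treated/A untreated)×100. IC30 and IC50 obtained by linear regression.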

NCI-H460 [2] = test: Cytotoxicity against multidrug resistant human NCI-H460 cells after 72 hrs by MTT assay; assay type: functional, cell-based; settings: NCI-H460, 72 h; summary of the method: as §2
NCI-H460 [3] = test: Selectivity ratio of IC30/IC50 for human NCI-H460 cells to IC30/IC50 for multidrug resistant human NCI-H460 cells; assay type: functional
Summary of the method: (§3)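 Fold threshold of 1.5 used to call selectivity to cancer cells, resistance, or selectivity to MDR cells.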

HaCaT [4] = test: Cytotoxicity against human HaCaT cells after 72 hrs by MTT assay; assay type: cell-based; settings: for pIC50: Homo sapiens, HaCaT; for IC30: human, hacat; summary of the method: as §2
Pseudomonas aeruginosa = test: Antibacterial activity against Pseudomonas aeruginosa ATCC 9027 by broth microdilution method; assay type: functional; summary of the method: as §1
Kocuria rhizophila = test: Antibacterial activity against Kocuria rhizophila ATCC 9341 by broth microdilution method; assay type: functional; settings: DC2201; summary of the method: as §1
Escherichia coli = test: Antibacterial activity against Escherichia coli ATCC 25922 by broth microdilution method; assay type: functional; summary of the method: as §1
Micrococcus luteus [5] = test: Antibacterial activity against Micrococcus luteus ATCC 4698 by broth microdilution method; assay type: functional; settings: NCTC 2665; summary of the method: as §1
Micrococcus luteus [6] = test: Antibacterial activity against Micrococcus luteus ATCC 10240 by broth microdilution method; assay type: functional; summary of the method: as §1
Bacillus spizizenii = test: Antibacterial activity against Bacillus subtilis ATCC 6633 by broth microdilution method; assay type: functional; summary of the method: as §1
Salmonella enteritidis = test: Antibacterial activity against Salmonella enterica subsp. enterica serovar Enteritidis ATCC 13076 by broth microdilution method; assay type: functional; summary of the method: as §1
Proteus hauseri = test: Antibacterial activity against Proteus hauseri ATCC 13315 by broth microdilution method; assay type: functional; summary of the method: as §1
Staphylococcus aureus = test: Antibacterial activity against Staphylococcus aureus ATCC 6538 by broth microdilution method; assay type: functional; summary of the method: as §1
Clostridium sporogenes = test: Antibacterial activity against Clostridium sporogenes ATCC 19404 by broth microdilution method; assay type: functional; summary of the method: as §1
[7] = Selectivity ratio of IC30/IC50 for human HaCaT cells to IC30/IC50 for multidrug resistant human NCI-H460 cells; assay type: ADME, cell-based; settings: HaCaT cells versus multidrug resistant NCI-H460 cells; summary of the method: as §3
[8] = Selectivity ratio of IC30/IC50 for human HaCaT cells to IC30/IC50 for human NCI-H460 cells; assay type: ADME, cell-based; settings: HaCaT cells versus NCI-H460 cells; summary of the method: as §3
HaCaT [9] = test: Induction of apoptosis in human HaCaT cells assessed as late apoptotic/necrotic cells at 25 uM after 72 hrs by annexin-V/propidium iodide staining-based flow cytometric analysis (reference value: 0.2%); assay type: cell-based
NCI-H460 [10] = test: Induction of apoptosis in human NCI-H460 cells assessed as early apoptotic cells at 25 uM after 72 hrs by annexin-V/propidium iodide staining-based flow cytometric analysis (reference value: 0.3%); assay type: functional
NCI-H460 [11] = test: Induction of superoxide anion generation in multidrug resistant human NCI-H460 cells at 25 uM after 72 hrs by DHE staining-based flow cytometric analysis relative to control; assay type: functional, cell-based
Summary of the method: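 Seeded as for cell death (50,000 or 100,000 cells/well), treated 72 h at 25 µM, with CDDP 5 µM as control. Adherent cells trypsinized and loaded with 1 µM DHE for 30 min at 37 °C in the dark, then washed twice in PBS. Flow cytometry at ex 488/em 585 nm (FL2-H). Mean fluorescence intensity corrected for autofluorescence and compared with untreated control.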

NCI-H460 [12] = test: Induction of apoptosis in human NCI-H460 cells assessed as dead cells at 25 uM after 72 hrs by annexin-V/propidium iodide staining-based flow cytometric analysis (reference value: 1.2%); assay type: functional
NCI-H460 [13] = test: Induction of apoptosis in human NCI-H460 cells assessed as late apoptotic/necrotic cells at 25 uM after 72 hrs by annexin-V/propidium iodide staining-based flow cytometric analysis (reference value: 0.2%); assay type: functional
NCI-H460 [14] = test: Induction of apoptosis in multidrug resistant human NCI-H460 cells assessed as live cells at 25 uM after 72 hrs by annexin-V/propidium iodide staining-based flow cytometric analysis (reference value: 96.4%); assay type: functional
HaCaT [15] = test: Induction of apoptosis in human HaCaT cells assessed as dead cells at 25 uM after 72 hrs by annexin-V/propidium iodide staining-based flow cytometric analysis (reference value: 2.8%); assay type: cell-based
[16] = Induction of apoptosis in human HaCaT cells assessed as live cells at 25 uM after 72 hrs by annexin-V/propidium iodide staining-based flow cytometric analysis (reference value: 96.8%); assay type: cell-based; settings: read-out: Activity
HaCaT [17] = test: Induction of apoptosis in human HaCaT cells assessed as early apoptotic cells at 25 uM after 72 hrs by annexin-V/propidium iodide staining-based flow cytometric analysis (reference value: 0.2%); assay type: cell-based
NCI-H460 [18] = test: Induction of apoptosis in multidrug resistant human NCI-H460 cells assessed as dead cells at 25 uM after 72 hrs by annexin-V/propidium iodide staining-based flow cytometric analysis (reference value: 1.5%); assay type: functional
NCI-H460 [19] = test: Induction of apoptosis in human NCI-H460 cells assessed as live cells at 25 uM after 72 hrs by annexin-V/propidium iodide staining-based flow cytometric analysis (reference value: 98.3%); assay type: functional
NCI-H460 [20] = test: Induction of apoptosis in multidrug resistant human NCI-H460 cells assessed as early apoptotic cells at 25 uM after 72 hrs by annexin-V/propidium iodide staining-based flow cytometric analysis (reference value: 1.1%); assay type: functional
NCI-H460 [21] = test: Induction of apoptosis in multidrug resistant human NCI-H460 cells assessed as late apoptotic/necrotic cells at 25 uM after 72 hrs by annexin-V/propidium iodide staining-based flow cytometric analysis (reference value: 1%); assay type: functional

Compound | MIC (Candida albicans) | MIC (Aspergillus brasiliensis) | MIC (Saccharomyces cerevisiae) | IC30 (NCI-H460 [1]) | pIC50 (NCI-H460 [1]) | IC30 (NCI-H460 [2]) | pIC50 (NCI-H460 [2]) | pIC50 (HaCaT [4]) | IC30 (HaCaT [4]) | MIC (Pseudomonas aeruginosa) | MIC (Kocuria rhizophila) | MIC (Escherichia coli) | MIC (Micrococcus luteus [5]) | MIC (Micrococcus luteus [6]) | MIC (Bacillus spizizenii) | MIC (Salmonella enteritidis) | MIC (Proteus hauseri) | MIC (Staphylococcus aureus) | MIC (Clostridium sporogenes) | selectivity ratio [7] | also measured
NYSTATIN | 2700 µM | 1350 µM | 1350 µM | – | – | – | – | – | – | – | – | – | – | – | – | – | – | – | – | – | –
CCCCNC1=CC(=O)C=C(C[C@]2(C)[C@@H](C)CC[C@]3(C)C(C)=CCC[C@@H]23)C1=O | – | – | – | 9 µM | 4.80 | 3 µM | 5.22 | 4.80 | 11 µM | – | – | – | – | – | – | – | – | – | – | – | selectivity ratio (NCI-H460 [3]): <=1.5
CNC1=CC(=O)C(C(C)(C)C)=CC1=O | 1620 µM (≈ 313 µg/mL) | 51 µM (≈ 9.86 µg/mL) | 1620 µM (≈ 313 µg/mL) | 34 µM | 4.20 | 31 µM | 4.24 | 4.55 | 17 µM | 1620 µM (≈ 313 µg/mL) | 409 µM (≈ 79 µg/mL) | 104 µM (≈ 20.1 µg/mL) | 831 µM (≈ 161 µg/mL) | 103 µM (≈ 19.9 µg/mL) | 813 µM (≈ 157 µg/mL) | 813 µM (≈ 157 µg/mL) | 813 µM (≈ 157 µg/mL) | 25 µM (≈ 4.83 µg/mL) | 813 µM (≈ 157 µg/mL) | – | –
CCNC1=CC(=O)C=C(C(C)(C)C)C1=O | 1510 µM (≈ 313 µg/mL) | 48 µM (≈ 9.95 µg/mL) | 1510 µM (≈ 313 µg/mL) | 4 µM | 4.89 | 5 µM | 4.85 | 4.52 | 22 µM | 758 µM (≈ 157 µg/mL) | 381 µM (≈ 79 µg/mL) | 24 µM (≈ 4.97 µg/mL) | 758 µM (≈ 157 µg/mL) | 24 µM (≈ 4.97 µg/mL) | 758 µM (≈ 157 µg/mL) | 381 µM (≈ 79 µg/mL) | 758 µM (≈ 157 µg/mL) | 24 µM (≈ 4.97 µg/mL) | 758 µM (≈ 157 µg/mL) | ≤ 1.5 | selectivity ratio [8]: ≤ 1.5
CCCCCCCCNC1=CC(=O)C(C(C)(C)C)=CC1=O | 4300 µM (≈ 1250 µg/mL) | 2150 µM (≈ 626 µg/mL) | 4300 µM (≈ 1250 µg/mL) | 18 µM | 4.15 | 21 µM | 4.19 | < 4.00 | > 100 µM | 2150 µM (≈ 626 µg/mL) | 4300 µM (≈ 1250 µg/mL) | 4300 µM (≈ 1250 µg/mL) | 4300 µM (≈ 1250 µg/mL) | 2150 µM (≈ 626 µg/mL) | 4300 µM (≈ 1250 µg/mL) | 2150 µM (≈ 626 µg/mL) | 2150 µM (≈ 626 µg/mL) | 4300 µM (≈ 1250 µg/mL) | 2150 µM (≈ 626 µg/mL) | ≤ 1.5 | Activity (HaCaT [9]): 0.5%; Activity (NCI-H460 [10]): 0.1%; Activity (NCI-H460 [11]): inactive; Activity (NCI-H460 [12]): 17.3%; selectivity ratio [8]: ≤ 1.5; Activity (NCI-H460 [13]): 1.7%; Activity (NCI-H460 [14]): 83.9%; Activity (HaCaT [15]): 5.7%; viability at 72 h, 25 µM [16]: 93.8%; Activity (HaCaT [17]): 0%; Activity (NCI-H460 [18]): 14%; Activity (NCI-H460 [19]): 80.9%; Activity (NCI-H460 [20]): 0.2%; Activity (NCI-H460 [21]): 1.9%
CCCCCCCCNC1=CC(=O)C(C[C@]2(C)[C@@H](C)CC[C@]3(C)C(C)=CCC[C@@H]23)=CC1=O | – | – | – | > 100 µM | < 4.00 | > 100 µM | < 4.00 | < 4.00 | > 100 µM | – | – | – | – | – | – | – | – | – | – | – | Activity (HaCaT [9]): 0.7%; Activity (NCI-H460 [10]): 0%; Activity (NCI-H460 [11]): inactive; Activity (NCI-H460 [12]): 4.6%; Activity (NCI-H460 [13]): 0.3%; Activity (NCI-H460 [14]): 96.1%; Activity (HaCaT [15]): 5.8%; viability at 72 h, 25 µM [16]: 93.4%; Activity (HaCaT [17]): 0.1%; Activity (NCI-H460 [18]): 3.1%; Activity (NCI-H460 [19]): 95.1%; Activity (NCI-H460 [20]): 0.1%; Activity (NCI-H460 [21]): 0.7%
